Calls of active or inactive are those of the source. The rule behind the calls is not given here.
How the values were obtained:
[1] = Drug level in mouse brain after 2 hrs; type: ADME, tissue-based; conditions: read-out: Drug uptake
How it was run: (§1)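 [18F]-labelled ligands, HPLC-purified to >97% radiochemical purity, given by injection to normal mice. Brain radioactivity measured at 2 min, 2 h and 3 h after injection. Expressed as % injected dose per gram of tissue.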

[2] = Partition coefficient, log P of the compound; type: physicochemical; conditions: octanol/water
How it was run: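 Partition coefficient measured for the HPLC-purified [18F]-radiolabelled ligands at pH 7.4. Reported as log P.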

[3] = Drug level in mouse brain after 2 mins; type: ADME, tissue-based; conditions: read-out: Drug uptake; how it was run: as §1
[4] = Drug level in mouse brain after 3 hrs; type: ADME, tissue-based; conditions: read-out: Drug uptake; how it was run: as §1
[5] = molecular target: T1, Amyloid-beta precursor protein (Homo sapiens, UniProt P05067); experiment: Binding affinity to beta-amyloid in gray matter of AD patent brain; type: tissue-based; conditions: tested as the 18F-labelled form
[6] = molecular target: T1, Amyloid-beta precursor protein; experiment: Displacement of [125I]IMPY from beta-amyloid plaques in AD patient brain
How it was run: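 Competition binding against the radioligand [125I]IMPY (6-iodo-2-(4'-dimethylamino-)phenylimidazo[1,2-a]pyridine). Tissue: homogenates of postmortem AD brain. Reported as Ki.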

T1 sequence (P05067 whole entry): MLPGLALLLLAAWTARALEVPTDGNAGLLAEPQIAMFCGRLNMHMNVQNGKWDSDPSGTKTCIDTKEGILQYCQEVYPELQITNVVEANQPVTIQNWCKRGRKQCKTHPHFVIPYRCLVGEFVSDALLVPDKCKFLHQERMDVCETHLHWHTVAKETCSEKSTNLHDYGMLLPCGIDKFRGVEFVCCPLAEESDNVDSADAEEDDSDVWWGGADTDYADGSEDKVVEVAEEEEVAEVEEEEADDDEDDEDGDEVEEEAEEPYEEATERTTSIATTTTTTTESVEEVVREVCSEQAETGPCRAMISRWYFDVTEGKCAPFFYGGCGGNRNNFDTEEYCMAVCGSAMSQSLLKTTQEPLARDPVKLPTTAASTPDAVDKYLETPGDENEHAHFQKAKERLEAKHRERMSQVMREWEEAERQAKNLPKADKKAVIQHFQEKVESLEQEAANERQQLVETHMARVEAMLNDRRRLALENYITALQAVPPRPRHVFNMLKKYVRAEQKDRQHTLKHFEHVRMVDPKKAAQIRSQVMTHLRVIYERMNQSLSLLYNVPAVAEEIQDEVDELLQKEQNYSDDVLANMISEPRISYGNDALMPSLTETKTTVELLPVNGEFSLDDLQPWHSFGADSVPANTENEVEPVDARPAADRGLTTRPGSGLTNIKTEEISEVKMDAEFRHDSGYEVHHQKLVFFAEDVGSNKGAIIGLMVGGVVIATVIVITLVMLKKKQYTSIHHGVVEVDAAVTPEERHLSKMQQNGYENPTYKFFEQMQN

Compound | tissue uptake at 2 h [1] | logP [2] | tissue uptake at 2 min [3] | tissue uptake at 3 h [4] | Activity [5] | Ki [6]
[18F]CCOCCOCCOc1ccc(C#Cc2ccc3c(c2)CCN3)cc1 | 1.71 %ID/g | 2.95 | 4.5 %ID/g |  |  | 
[18F]CCOCCOCCOc1ccc(C#Cc2ccc3[nH]ccc3c2)cc1 |  | 2.56 | 2.43 %ID/g | 2.1 %ID/g |  | 
FCCOCCOCCOc1ccc(C#Cc2ccc3[nH]ccc3c2)cc1 |  |  |  |  | Active | 1.5 nM
FCCOCCOCCOc1ccc(C#Cc2ccc3c(c2)CCN3)cc1 |  |  |  |  | Active | 4 nM
